# Results of several laboratories.
# Lines come from different studies, so protocols differ.
# Target: Serine/threonine-protein kinase Nek1 (NEK1, Homo sapiens, UniProt Q96PY6)
# One construct used (Q96PY6 1-1258): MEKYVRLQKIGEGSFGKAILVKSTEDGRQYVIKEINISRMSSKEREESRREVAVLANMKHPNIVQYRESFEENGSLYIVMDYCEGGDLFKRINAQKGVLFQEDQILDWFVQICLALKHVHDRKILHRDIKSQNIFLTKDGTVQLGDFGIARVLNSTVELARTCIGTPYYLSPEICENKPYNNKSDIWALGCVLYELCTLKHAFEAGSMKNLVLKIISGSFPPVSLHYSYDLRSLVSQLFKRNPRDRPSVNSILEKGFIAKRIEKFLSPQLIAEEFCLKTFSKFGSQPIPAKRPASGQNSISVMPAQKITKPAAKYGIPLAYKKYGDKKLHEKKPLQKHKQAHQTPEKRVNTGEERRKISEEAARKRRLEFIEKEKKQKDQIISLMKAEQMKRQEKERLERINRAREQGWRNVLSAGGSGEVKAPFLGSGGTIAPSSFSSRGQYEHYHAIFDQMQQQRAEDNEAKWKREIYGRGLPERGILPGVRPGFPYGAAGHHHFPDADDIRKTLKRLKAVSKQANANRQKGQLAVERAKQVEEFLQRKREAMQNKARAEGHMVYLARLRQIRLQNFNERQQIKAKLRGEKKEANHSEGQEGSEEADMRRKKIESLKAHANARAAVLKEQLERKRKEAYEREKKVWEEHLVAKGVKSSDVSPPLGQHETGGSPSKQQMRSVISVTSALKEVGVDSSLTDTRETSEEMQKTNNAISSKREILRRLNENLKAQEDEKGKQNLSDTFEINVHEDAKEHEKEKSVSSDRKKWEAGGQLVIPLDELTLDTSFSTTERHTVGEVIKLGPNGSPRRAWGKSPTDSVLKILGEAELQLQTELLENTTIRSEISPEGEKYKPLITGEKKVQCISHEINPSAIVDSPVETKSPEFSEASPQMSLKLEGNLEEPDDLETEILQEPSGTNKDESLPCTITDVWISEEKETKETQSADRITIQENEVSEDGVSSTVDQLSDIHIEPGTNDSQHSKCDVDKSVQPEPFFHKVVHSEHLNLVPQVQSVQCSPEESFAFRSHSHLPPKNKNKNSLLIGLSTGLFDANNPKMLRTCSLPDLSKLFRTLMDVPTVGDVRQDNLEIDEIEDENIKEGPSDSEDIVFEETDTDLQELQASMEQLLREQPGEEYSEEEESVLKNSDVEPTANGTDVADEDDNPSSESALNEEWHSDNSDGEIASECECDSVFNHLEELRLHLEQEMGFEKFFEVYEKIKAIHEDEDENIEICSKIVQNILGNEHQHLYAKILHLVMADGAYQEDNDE
Structure (SMILES),effect on,mode,technique,cells,concentration,quantity,value
Cc1nn(C)cc1-c1nc2c(N3CCN(Cc4ccc(Cl)cc4)CC3)c(Cl)cnc2[nH]1,binding,,competition with immobilised ligand,,1 µM,remaining binding,82%
COc1ncccc1-c1cnn2ccc(N3CCN(C(=O)OC(C)C)CC3)nc12,binding,,competition with immobilised ligand,,1 µM,remaining binding,100%
CC(C)(C)c1cc(C=C(C#N)C#N)cc(Br)c1O,enzyme activity,inhibitor,,,0.5 µM,remaining activity,97.7%
Cn1cncc1[C@](O)(COc1ccc(C#N)cc1-c1ccc(OC(F)(F)F)cc1)c1ccc(C#N)cc1,cell-free assay,,competition with immobilised ligand,,1 µM,remaining binding,80%
Cn1cc(-c2cc(F)cc(N3CCn4c(cc5c4CCCC5)C3=O)c2CO)cc(Nc2ccc(N3CCN(C4COC4)CC3)cn2)c1=O,enzyme activity,inhibitor,,,0.1 µM,inhibition,-3%
COc1cc(Nc2ncc(F)c(Nc3ccc4c(n3)NC(=O)C(C)(C)O4)n2)cc(OC)c1OC,binding,,competition with immobilised ligand,,10 µM,inhibition,96%
O=C(NCc1ncc(C(F)(F)F)cc1Cl)c1ccc2c(c1)C1(CCS(=O)(=O)CC1)[C@@H](C1CC1)N2S(=O)(=O)c1ccc(F)cc1,cell-free assay,,competition with immobilised ligand,,1 µM,remaining binding,96%
COCc1c(-c2cc3cc(C)cc(OC)c3s2)c2c(N)ncnn2c1CN1CCNC(=O)C1,cell-free assay,,competition with immobilised ligand,,1 µM,inhibition,78%
Cn1cc(-c2cccc(N3CCc4c(sc5c4CC(C)(C)C5)C3=O)c2CO)cc(Nc2ccncn2)c1=O,enzyme activity,inhibitor,,,1 µM,inhibition,5%
O=c1[nH]c2ccccc2n1C1CCN(Cc2ccc(-c3[nH]c4cc5ncnc5cc4nc3-c3ccccc3)cc2)CC1,cell-free assay,,,,0.5 µM,remaining signal,101%
Nc1ncc(-c2nc(N3CCOCC3)nc(N3CCOCC3)n2)c(C(F)F)n1,binding,,competition with immobilised ligand,,10 µM,remaining binding,99%
CCN1CCN(Cc2ccc(NC(=O)c3ccc(C)c(/C=C/c4cnc5[nH]ccc5c4OC)c3)cc2C(F)(F)F)CC1,target engagement in cells,inhibitor,chemoproteomics,A-375,50 nM,inhibition,-17%
